Results as given in ChEMBL document CHEMBL5058577, “EUbOPEN Chemogenomics Library 2 (Multiplex)” (2022).

Test system: HEK-293T
Test: Multiplex assay against HEK293T
Format: toxicity, cell-based
Details: human
How it was run: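 Four dyes were applied at seeding to live cells: Hoechst33342, BioTracker Green Microtubule Cytoskeleton Dye, MitoTracker Red and Annexin V Alexa Fluor 680. Imaging after compound addition used a CQ1 microscope at 37°C and 5% CO2. CellPathfinder machine-learning gating then sorted cells into Hoechst high-intensity objects or normal cells, normal cells into healthy, pyknosed or fragmented nuclei, and pyknosed cells into mitotic or apoptotic, with tubulin, mitochondrial-mass and membrane-permeability phenotypes given as per cents of healthy-nucleus cells.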

[1] = 12 h, 1 µM, compound concentration 1 uM, replicate 1
[2] = 12 h, 1 µM, compound concentration 1 uM, replicate 2
[3] = 12 h, 10 µM, compound concentration 10 uM, replicate 1
[4] = 12 h, 10 µM, compound concentration 10 uM, replicate 2
[5] = 24 h, 1 µM, compound concentration 1 uM, replicate 1
[6] = 24 h, 1 µM, compound concentration 1 uM, replicate 2
[7] = 24 h, 10 µM, compound concentration 10 uM, replicate 1
[8] = 24 h, 10 µM, compound concentration 10 uM, replicate 2
[9] = 48 h, 1 µM, compound concentration 1 uM, replicate 1
[10] = 48 h, 1 µM, compound concentration 1 uM, replicate 2
[11] = 48 h, 10 µM, compound concentration 10 uM, replicate 1
[12] = 48 h, 10 µM, compound concentration 10 uM, replicate 2

Compound: Cc1ccc(/C(=C\CN2CCCC2)c2ccccn2)cc1 [TRIPROLIDINE]
- Population Apoptotic (%) [1]: 34%
- Population Fragmented Nuclei (%) [1]: 6%
- Population Healthy Nuclei (%) [1]: 83%
- Population Hoechst High Intensity Objects (%) [1]: 7%
- Population Membrane Permeable-Phenotype (%) [1]: 0%
- Population Mitochondria Different-Phenotype (%) [1]: 45%
- Population Mitotic Cells (%) [1]: 65%
- Population Normal (%) [1]: 92%
- Population Pyknosed Nuclei (%) [1]: 9%
- Population Tubulin-Different-Phenotype (%) [1]: 24%
- Total Cell Count [1]: 424
- Population Apoptotic (%) [2]: 50%
- Population Fragmented Nuclei (%) [2]: 3%
- Population Healthy Nuclei (%) [2]: 84%
- Population Hoechst High Intensity Objects (%) [2]: 5%
- Population Mitochondria Different-Phenotype (%) [2]: 55%
- Population Mitotic Cells (%) [2]: 50%
- Population Normal (%) [2]: 94%
- Population Pyknosed Nuclei (%) [2]: 11%
- Population Tubulin-Different-Phenotype (%) [2]: 17%
- Total Cell Count [2]: 446
- Population Apoptotic (%) [3]: 44%
- Population Fragmented Nuclei (%) [3]: 10%
- Population Healthy Nuclei (%) [3]: 72%
- Population Hoechst High Intensity Objects (%) [3]: 15%
- Population Membrane Permeable-Phenotype (%) [3]: 0%
- Population Mitochondria Different-Phenotype (%) [3]: 67%
- Population Mitotic Cells (%) [3]: 56%
- Population Normal (%) [3]: 84%
- Population Pyknosed Nuclei (%) [3]: 16%
- Population Tubulin-Different-Phenotype (%) [3]: 53%
- Total Cell Count [3]: 368
- Population Fragmented Nuclei (%) [4]: 6%
- Population Healthy Nuclei (%) [4]: 77%
- Population Hoechst High Intensity Objects (%) [4]: 8%
- Population Mitochondria Different-Phenotype (%) [4]: 74%
- Population Normal (%) [4]: 91%
- Population Pyknosed Nuclei (%) [4]: 15%
- Population Tubulin-Different-Phenotype (%) [4]: 45%
- Total Cell Count [4]: 344
- Population Apoptotic (%) [5]: 30%
- Population Fragmented Nuclei (%) [5]: 10%
- Population Healthy Nuclei (%) [5]: 78%
- Population Hoechst High Intensity Objects (%) [5]: 3%
- Population Membrane Permeable-Phenotype (%) [5]: 0%
- Population Mitochondria Different-Phenotype (%) [5]: 27%
- Population Mitotic Cells (%) [5]: 70%
- Population Normal (%) [5]: 96%
- Population Pyknosed Nuclei (%) [5]: 10%
- Population Tubulin-Different-Phenotype (%) [5]: 18%
- Total Cell Count [5]: 574
- Population Fragmented Nuclei (%) [6]: 9%
- Population Healthy Nuclei (%) [6]: 82%
- Population Hoechst High Intensity Objects (%) [6]: 7%
- Population Mitochondria Different-Phenotype (%) [6]: 34%
- Population Mitotic Cells (%) [6]: 69%
- Population Normal (%) [6]: 92%
- Population Pyknosed Nuclei (%) [6]: 7%
- Population Tubulin-Different-Phenotype (%) [6]: 9%
- Total Cell Count [6]: 541
- Population Apoptotic (%) [7]: 36%
- Population Fragmented Nuclei (%) [7]: 8%
- Population Healthy Nuclei (%) [7]: 78%
- Population Hoechst High Intensity Objects (%) [7]: 9%
- Population Membrane Permeable-Phenotype (%) [7]: 0%
- Population Mitochondria Different-Phenotype (%) [7]: 55%
- Population Mitotic Cells (%) [7]: 63%
- Population Normal (%) [7]: 90%
- Population Pyknosed Nuclei (%) [7]: 13%
- Population Tubulin-Different-Phenotype (%) [7]: 43%
- Total Cell Count [7]: 490
- Population Apoptotic (%) [8]: 27%
- Population Fragmented Nuclei (%) [8]: 9%
- Population Healthy Nuclei (%) [8]: 80%
- Population Hoechst High Intensity Objects (%) [8]: 4%
- Population Mitochondria Different-Phenotype (%) [8]: 54%
- Population Mitotic Cells (%) [8]: 72%
- Population Normal (%) [8]: 95%
- Population Pyknosed Nuclei (%) [8]: 10%
- Population Tubulin-Different-Phenotype (%) [8]: 26%
- Total Cell Count [8]: 464
- Population Apoptotic (%) [9]: 16%
- Population Fragmented Nuclei (%) [9]: 14%
- Population Healthy Nuclei (%) [9]: 79%
- Population Hoechst High Intensity Objects (%) [9]: 1%
- Population Membrane Permeable-Phenotype (%) [9]: 2%
- Population Mitochondria Different-Phenotype (%) [9]: 17%
- Population Mitotic Cells (%) [9]: 83%
- Population Normal (%) [9]: 98%
- Population Pyknosed Nuclei (%) [9]: 6%
- Population Tubulin-Different-Phenotype (%) [9]: 11%
- Total Cell Count [9]: 950
- Population Apoptotic (%) [10]: 37%
- Population Fragmented Nuclei (%) [10]: 10%
- Population Healthy Nuclei (%) [10]: 84%
- Population Hoechst High Intensity Objects (%) [10]: 3%
- Population Membrane Permeable-Phenotype (%) [10]: 1%
- Population Mitochondria Different-Phenotype (%) [10]: 13%
- Population Mitotic Cells (%) [10]: 62%
- Population Normal (%) [10]: 96%
- Population Pyknosed Nuclei (%) [10]: 4%
- Population Tubulin-Different-Phenotype (%) [10]: 6%
- Total Cell Count [10]: 837
- Population Apoptotic (%) [11]: 43%
- Population Fragmented Nuclei (%) [11]: 16%
- Population Healthy Nuclei (%) [11]: 74%
- Population Hoechst High Intensity Objects (%) [11]: 6%
- Population Membrane Permeable-Phenotype (%) [11]: 0%
- Population Mitochondria Different-Phenotype (%) [11]: 46%
- Population Mitotic Cells (%) [11]: 56%
- Population Normal (%) [11]: 93%
- Population Pyknosed Nuclei (%) [11]: 9%
- Population Tubulin-Different-Phenotype (%) [11]: 29%
- Total Cell Count [11]: 674
- Population Apoptotic (%) [12]: 33%
- Population Fragmented Nuclei (%) [12]: 13%
- Population Healthy Nuclei (%) [12]: 78%
- Population Hoechst High Intensity Objects (%) [12]: 4%
- Population Membrane Permeable-Phenotype (%) [12]: 1%
- Population Mitochondria Different-Phenotype (%) [12]: 43%
- Population Mitotic Cells (%) [12]: 66%
- Population Normal (%) [12]: 95%
- Population Pyknosed Nuclei (%) [12]: 7%
- Population Tubulin-Different-Phenotype (%) [12]: 25%
- Total Cell Count [12]: 644
